{
  "source": "ChEMBL document CHEMBL1275286",
  "about": "“Synthesis of the steroidal glycoside (25R)-3β,16β-diacetoxy-12,22-dioxo-5α-cholestan-26-yl β-D-glucopyranoside and its anti-cancer properties on cervicouterine HeLa, CaSki, and ViBo cells” (Eur J Med Chem, 2010)",
  "key": {"Ca-Ski [1]": {"tested_on": "Ca-Ski", "experiment": "Cytotoxicity against human CaSki cells assessed as LDH release at IC50 after 24 hrs by spectrophotometry", "type": "functional", "procedure,_shortened": "(§1)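 7500 cells/well grown 24 h, then exposed for 24 h to the line's IC50 concentration or to ethanol (10 μL/mL). LDH in the supernatant read by INT-formazan at 500 nm, expressed against Triton X-100 lysis set as 100%. Mean ± S.D. of three independent experiments with three repetitions; Student's t-test.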"}, "Ca-Ski [2]": {"tested_on": "Ca-Ski", "experiment": "Induction of apoptosis in human CaSki cells assessed as caspase 3 activation at 42 uM after 24 hrs by immunocytochemistry", "type": "functional, cell-based", "procedure,_shortened": "(§2)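 Seeded at […] in RPMI-1640 with 5% NCS for 24 h, then treated with 42 or 65 μM. Fixed in formaldehyde, permeabilized in 0.5% Triton X-100, blocked. Rabbit polyclonal anti-active caspase-3 (1:50), then FITC goat anti-rabbit (1:200), DAPI counterstain. Epifluorescence microscopy; representative of three independent assays.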"}, "Ca-Ski [3]": {"tested_on": "Ca-Ski", "experiment": "Antiproliferative activity human CaSki cells after 24 hrs by crystal violet staining", "type": "functional, cell-based", "procedure,_shortened": "(§3)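 Cells kept in RPMI-1640 with 5% newborn calf serum, 37 °C, 5% CO2, in exponential growth. 7500 cells/well seeded and grown 24 h, then exposed to a range of concentrations with ethanol as vehicle (1% in controls). Crystal violet staining after 24 h, absorbance at 590 nm; IC50 from dose–response curves.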"}, "[4]": {"experiment": "Antiproliferative activity non-tumor human cervical fibroblast at 65 uM after 24 hrs by crystal violet staining", "procedure,_shortened": "(§4)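 Primary fibroblasts from hysterectomy cervix explants of patients without malignant disease. Tissue digested with 0.05% trypsin at 37 °C, cultured in RPMI-1640 with 10% NCS, adherent cells subcultured. Exposed to 42 or 65 μM, with 1% ethanol in controls. Cell number by crystal violet staining.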"}, "HeLa [5]": {"tested_on": "HeLa", "experiment": "Induction of apoptosis in human HeLa cells assessed as DNA fragmentation at IC50 after 24 hrs by TUNEL assay", "type": "functional, cell-based", "procedure,_shortened": "(§5)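 Cells on coverslips treated at IC50 for 24 h, with ethanol (10 μL/mL) as control. Fixed in 2% formaldehyde 20 min, permeabilized with 0.05% Triton X-100 for 5 min at 4 °C. TdT labeling with biotin-dUTP for 1 h at 37 °C, detected with rhodamine-streptavidin, DAPI counterstain. Fluorescence microscopy; representative of three independent assays.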"}, "[6]": {"experiment": "Cell cycle arrest in human ViBo cells assessed as accumulation at G1 phase at 42 uM after 24 hrs by flow cytometry", "type": "functional, cell-based", "procedure,_shortened": "(§6)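 Seeded at 10^5 cells/mL and grown 24 h, then exposed to 42 or 65 μM for 24 h, with ethanol as control. Harvested with versene, fixed and permeabilized in 50% methanol/PBS, treated with RNase (2.5 U/mL), stained with propidium iodide (0.2 μg/mL). Flow cytometry gave % DNA distribution by phase; Student's t-test versus ethanol.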"}, "[7]": {"experiment": "Antiproliferative activity non-tumor human cervical fibroblast at 42 uM after 24 hrs by crystal violet staining", "procedure,_shortened": "as §4"}, "HeLa [8]": {"tested_on": "HeLa", "experiment": "Antiproliferative activity human HeLa cells after 24 hrs by crystal violet staining", "type": "functional, cell-based", "procedure,_shortened": "as §3"}, "HeLa [9]": {"tested_on": "HeLa", "experiment": "Cytotoxicity against human HeLa cells assessed as LDH release at IC50 after 24 hrs by spectrophotometry", "type": "functional", "procedure,_shortened": "as §1"}, "HeLa [10]": {"tested_on": "HeLa", "experiment": "Induction of apoptosis in human HeLa cells assessed as caspase 3 activation at 42 uM after 24 hrs by immunocytochemistry", "type": "functional, cell-based", "procedure,_shortened": "as §2"}, "ViBo [11]": {"tested_on": "ViBo", "experiment": "Induction of apoptosis in human ViBo cells assessed as caspase 3 activation at 42 uM after 24 hrs by immunocytochemistry", "type": "functional, cell-based", "procedure,_shortened": "as §2"}, "Ca-Ski [12]": {"tested_on": "Ca-Ski", "experiment": "Cell cycle arrest in human CaSki cells assessed as accumulation at G2/M phase at 65 uM after 24 hrs by flow cytometry", "type": "functional, cell-based", "procedure,_shortened": "as §6"}, "[13]": {"experiment": "Cell cycle arrest in human ViBo cells assessed as accumulation at G1 phase at 65 uM after 24 hrs by flow cytometry", "type": "functional, cell-based", "conditions": "42 uM, in the assay text read “at 42 uM” for “at 65 uM”", "procedure,_shortened": "as §6"}, "ViBo [14]": {"tested_on": "ViBo", "experiment": "Induction of apoptosis in human ViBo cells assessed as DNA fragmentation at IC50 after 24 hrs by TUNEL assay", "type": "functional, cell-based", "procedure,_shortened": "as §5"}, "Ca-Ski [15]": {"tested_on": "Ca-Ski", "experiment": "Induction of apoptosis in human CaSki cells assessed as chromatin condensation at 65 uM after 24 hrs by DAPI staining", "type": "functional, cell-based"}, "ViBo [16]": {"tested_on": "ViBo", "experiment": "Induction of apoptosis in human ViBo cells assessed as chromatin condensation at 42 uM after 24 hrs by DAPI staining", "type": "functional, cell-based"}, "Ca-Ski [17]": {"tested_on": "Ca-Ski", "experiment": "Induction of apoptosis in human CaSki cells assessed as DNA fragmentation at IC50 after 24 hrs by TUNEL assay", "type": "functional, cell-based", "procedure,_shortened": "as §5"}, "HeLa [18]": {"tested_on": "HeLa", "experiment": "Induction of apoptosis in human HeLa cells assessed as caspase 3 activation at 65 uM after 24 hrs by immunocytochemistry", "type": "functional, cell-based", "procedure,_shortened": "as §2"}, "[19]": {"experiment": "Cytotoxicity against human lymphocytes assessed as LDH release at IC50 after 72 hrs by spectrophotometry", "conditions": "lymphocyte"}, "HeLa [20]": {"tested_on": "HeLa", "experiment": "Induction of apoptosis in human HeLa cells assessed as chromatin condensation at 65 uM after 24 hrs by DAPI staining", "type": "functional, cell-based"}, "ViBo [21]": {"tested_on": "ViBo", "experiment": "Induction of apoptosis in human ViBo cells assessed as caspase 3 activation at 65 uM after 24 hrs by immunocytochemistry", "type": "functional, cell-based", "procedure,_shortened": "as §2"}, "[22]": {"experiment": "Cytotoxicity against human ViBo cells assessed as LDH release at IC50 after 24 hrs by spectrophotometry", "type": "functional", "procedure,_shortened": "as §1"}, "Ca-Ski [23]": {"tested_on": "Ca-Ski", "experiment": "Cell cycle arrest in human CaSki cells assessed as accumulation at G2/M phase at 42 uM after 24 hrs by flow cytometry", "type": "functional, cell-based", "conditions": "65 uM, in the assay text read “at 65 uM” for “at 42 uM”", "procedure,_shortened": "as §6"}, "Ca-Ski [24]": {"tested_on": "Ca-Ski", "experiment": "Induction of apoptosis in human CaSki cells assessed as caspase 3 activation at 65 uM after 24 hrs by immunocytochemistry", "type": "functional, cell-based", "procedure,_shortened": "as §2"}, "[25]": {"experiment": "Effect on enriched human lymphocyte proliferation at 65 uM after 72 hrs by CSFE staining", "type": "cell-based", "procedure,_shortened": "(§7)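 PBMCs from healthy donors' heparinized blood isolated on a Hypaque gradient; adherent cells removed after 1 h. Labeled with 12 μM CFSE (final) for 15 min at room temperature, quenched with NCS, washed. Plated at 2×10^5 cells/well, unstimulated, PHA-stimulated or treated (42 or 65 μM), five replicates, 72 h at 37 °C.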"}, "HeLa [26]": {"tested_on": "HeLa", "experiment": "Cell cycle arrest in human HeLa cells assessed as accumulation at S phase at 65 uM after 24 hrs by flow cytometry", "type": "functional, cell-based", "procedure,_shortened": "as §6"}, "HeLa [27]": {"tested_on": "HeLa", "experiment": "Cell cycle arrest in human HeLa cells assessed as accumulation at S phase at 42 uM after 24 hrs by flow cytometry", "type": "functional, cell-based", "conditions": "65 uM, in the assay text read “at 65 uM” for “at 42 uM”", "procedure,_shortened": "as §6"}, "[28]": {"experiment": "Effect on enriched human lymphocyte proliferation at 42 uM after 72 hrs by CSFE staining", "type": "cell-based", "procedure,_shortened": "as §7"}, "ViBo [29]": {"tested_on": "ViBo", "experiment": "(§8) Antiproliferative activity human ViBo cells after 24 hrs by crystal violet staining", "type": "functional, cell-based", "procedure,_shortened": "as §3"}, "[30]": {"experiment": "as §8", "type": "functional, cell-based", "procedure,_shortened": "as §3"}},
  "note": "Active and inactive are the calls of the source. No cut-off for these calls is given here.",
  "data": [
    {"smiles": "CC(=O)O[C@H]1CC[C@@]2(C)[C@@H](CC[C@@H]3[C@@H]2CC(=O)[C@]2(C)[C@@H]([C@H](C)C(=O)CC[C@@H](C)CO)[C@@H](OC(C)=O)C[C@@H]32)C1", "values": [
      {"measurement": "Activity", "setting": "Ca-Ski [1]", "result": 28, "unit": "%"}
    ]},
    {"smiles": "CC(=O)O[C@H]1CC[C@@]2(C)[C@@H](CC[C@@H]3[C@@H]2CC(=O)[C@]2(C)[C@@H]([C@H](C)C(=O)CC[C@@H](C)CO[C@@H]4O[C@H](CO)[C@@H](O)[C@H](O)[C@H]4O)[C@@H](OC(C)=O)C[C@@H]32)C1", "values": [
      {"measurement": "Activity", "setting": "Ca-Ski [2]", "result": "Active"},
      {"measurement": "Activity", "setting": "Ca-Ski [3]", "result": "Dose-dependent effect"},
      {"measurement": "IC50", "setting": "Ca-Ski [3]", "result": 65, "unit": "µM"},
      {"measurement": "Activity", "setting": "[4]", "result": "< 20", "unit": "%"},
      {"measurement": "Activity", "setting": "HeLa [5]", "result": "Active"},
      {"measurement": "Activity", "setting": "[6]", "result": "Active"},
      {"measurement": "Activity", "setting": "[7]", "result": "< 20", "unit": "%"},
      {"measurement": "Activity", "setting": "HeLa [8]", "result": "Dose-dependent effect"},
      {"measurement": "IC50", "setting": "HeLa [8]", "result": 65, "unit": "µM"},
      {"measurement": "Activity", "setting": "HeLa [9]", "result": 13, "unit": "%"},
      {"measurement": "Activity", "setting": "HeLa [10]", "result": "Active"},
      {"measurement": "Activity", "setting": "ViBo [11]", "result": "Active"},
      {"measurement": "Activity", "setting": "Ca-Ski [12]", "result": "Active"},
      {"measurement": "Activity", "setting": "[13]", "result": "Active"},
      {"measurement": "Activity", "setting": "ViBo [14]", "result": "Active"},
      {"measurement": "Activity", "setting": "Ca-Ski [15]", "result": "Active"},
      {"measurement": "Activity", "setting": "ViBo [16]", "result": "Active"},
      {"measurement": "Activity", "setting": "Ca-Ski [17]", "result": "Active"},
      {"measurement": "Activity", "setting": "HeLa [18]", "result": "Active"},
      {"measurement": "Activity", "setting": "[19]", "result": "Non-toxic"},
      {"measurement": "Activity", "setting": "HeLa [20]", "result": "Active"},
      {"measurement": "Activity", "setting": "Ca-Ski [1]", "result": 17, "unit": "%"},
      {"measurement": "Activity", "setting": "ViBo [21]", "result": "Active"},
      {"measurement": "Activity", "setting": "[22]", "result": 3, "unit": "%"},
      {"measurement": "Activity", "setting": "Ca-Ski [23]", "result": "Active"},
      {"measurement": "Activity", "setting": "Ca-Ski [24]", "result": "Active"},
      {"measurement": "Activity", "setting": "[25]", "result": 71.06, "unit": "%"},
      {"measurement": "Activity", "setting": "HeLa [26]", "result": "Active"},
      {"measurement": "Activity", "setting": "HeLa [27]", "result": "Active"},
      {"measurement": "Activity", "setting": "[28]", "result": 73.88, "unit": "%"},
      {"measurement": "Activity", "setting": "ViBo [29]", "result": "Dose-dependent effect"},
      {"measurement": "IC50", "setting": "[30]", "result": 42, "unit": "µM"}
    ]}
  ]
}
